In ChEMBL document CHEMBL3046167, “Activity of meadowfoam (Limnanthes alba) seed meal glucolimnanthin degradation products against soilborne pathogens” (J Agric Food Chem, 2012):
≈ marks a conversion by molar mass, not a printed value. Calls of active or inactive are those of the source. The rule behind the calls is not given here.

Experiments:
[1] = tested on: Globisporangium irregulare; assay: Antiparasitic activity against Pythium irregulare assessed as culture diameter at 0.75 mg/ml after 24 hr; type: functional
Summary of the method: (§1)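 P. irregulare: 3-mm agar plugs from 1-week cultures (20 °C, dark) were placed in wells with water plus test solution in DMSO (final 2% DMSO). Exposure was 24 h at 25 °C in the dark. Plugs were then rinsed, blotted and placed on PDA with 250 mg/L ampicillin. Colony diameter was measured after 48 h at 20 °C, excluding dead plugs, and expressed as % of the water control. EC50 was derived by regression. Eight wells per concentration.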

[2] = tested on: Globisporangium irregulare; assay: Antiparasitic activity against Pythium irregulare assessed as culture diameter at 0.5 mg/ml after 24 hr; type: functional; summary of the method: as §1
[3] = tested on: Globisporangium irregulare; assay: Antiparasitic activity against Pythium irregulare assessed as culture diameter at 0.3 mg/ml after 24 hr; type: functional; summary of the method: as §1
[4] = tested on: Globisporangium irregulare; assay: Antiparasitic activity against Pythium irregulare assessed as culture diameter at 0.15 mg/ml after 24 hr; type: functional; summary of the method: as §1
[5] = tested on: Globisporangium irregulare; assay: Antiparasitic activity against Pythium irregulare assessed as culture diameter at 0.05 mg/ml after 24 hr; type: functional; summary of the method: as §1
[6] = tested on: Globisporangium irregulare; assay: Antiparasitic activity against Pythium irregulare assessed as culture diameter after 24 hr; type: functional, organism-based; summary of the method: as §1
[7] = tested on: Globisporangium irregulare; assay: Antiparasitic activity against Pythium irregulare assessed as culture diameter at <= 0.3 mg/ml after 24 hr; type: functional, organism-based; summary of the method: as §1
Meloidogyne hapla [8] = assay: Antiparasitic activity against Meloidogyne hapla J2 assessed as larvicidal activity for 24 hr measured after replacement with water; type: functional, organism-based; conditions: J2, 24 h
Summary of the method: (§2)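 M. hapla J2 (tomato-cultured isolate) in 96-well plates, 40–60 J2 per well in water with test solution in DMSO (final DMSO 2% v/v). Incubated covered in the dark at 25 °C for 24 h, then mortality scored visually. Compounds were then removed and replaced with water, and mortality was rescored after another 24 h. EC50 was taken from dose-response regression. Eight wells per concentration; experiments were run at least twice.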

Meloidogyne hapla [9] = assay: Antiparasitic activity against Meloidogyne hapla J2 assessed as larvicidal activity after 24 hr; type: functional, organism-based; conditions: J2, 24 h; summary of the method: as §2
Verticillium dahliae [10] = assay: Antiparasitic activity against Verticillium dahliae assessed as culture diameter after 24 hr; type: functional, organism-based
Summary of the method: (§3)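 V. dahliae: 3-mm plugs from 3-week cultures (20 °C, dark) were exposed for 24 h at 25 °C in wells of water with 2% DMSO and test compound. Plugs were then rinsed, blotted and plated on PDA with 250 mg/L ampicillin. Diameter was measured after 1 week at 20 °C, excluding non-growing plugs, and expressed as % of the water control. Eight wells per concentration.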

[11] = tested on: Globisporangium irregulare; assay: Antiparasitic activity against Pythium irregulare assessed as culture morality after 24 hr; type: functional, organism-based
Summary of the method: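 P. irregulare plugs were exposed in wells to compounds in 2% DMSO for 24 h at 25 °C, then rinsed and plated on ampicillin-amended PDA. Plugs failing to grow were counted as dead, giving percentage mortality per treatment. EC50 was estimated from dose-response regression. Eight replicate wells per concentration; experiments were run at least twice.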

Verticillium dahliae [12] = assay: Antiparasitic activity against Verticillium dahliae assessed as culture diameter at 0.2 mg/ml after 24 hr; type: functional; summary of the method: as §3
Verticillium dahliae [13] = assay: Antiparasitic activity against Verticillium dahliae assessed as culture diameter at 0.1 mg/ml after 24 hr; type: functional; summary of the method: as §3
Verticillium dahliae [14] = assay: Antiparasitic activity against Verticillium dahliae assessed as culture diameter at 0.08 mg/ml after 24 hr; type: functional; summary of the method: as §3
Verticillium dahliae [15] = assay: Antiparasitic activity against Verticillium dahliae assessed as culture diameter at 0.05 mg/ml after 24 hr; type: functional; summary of the method: as §3
Verticillium dahliae [16] = assay: Antiparasitic activity against Verticillium dahliae assessed as culture diameter at 0.03 mg/ml after 24 hr; type: functional; summary of the method: as §3
Verticillium dahliae [17] = assay: Antiparasitic activity against Verticillium dahliae assessed as culture diameter at 0.02 mg/ml after 24 hr; type: functional; summary of the method: as §3
Verticillium dahliae [18] = assay: Antiparasitic activity against Verticillium dahliae assessed as culture diameter at 0.01 mg/ml after 24 hr; type: functional; summary of the method: as §3
Verticillium dahliae [19] = assay: Antiparasitic activity against Verticillium dahliae assessed as culture diameter at 0.005 mg/ml after 24 hr; type: functional; summary of the method: as §3
Verticillium dahliae [20] = assay: Antiparasitic activity against Verticillium dahliae assessed as culture diameter at 0.001 mg/ml after 24 hr; type: functional; summary of the method: as §3
[21] = tested on: Globisporangium irregulare; assay: Antiparasitic activity against Pythium irregulare assessed as culture diameter at 0.2 mg/ml after 24 hr; type: functional; summary of the method: as §1
[22] = tested on: Globisporangium irregulare; assay: Antiparasitic activity against Pythium irregulare assessed as culture diameter at 0.1 mg/ml after 24 hr; type: functional; summary of the method: as §1
[23] = tested on: Globisporangium irregulare; assay: Antiparasitic activity against Pythium irregulare assessed as culture diameter at 0.075 mg/ml after 24 hr; type: functional; summary of the method: as §1
[24] = tested on: Globisporangium irregulare; assay: Antiparasitic activity against Pythium irregulare assessed as culture diameter at 0.025 mg/ml after 24 hr; type: functional; summary of the method: as §1

Work on `COc1cccc(CC(N)=S)c1` yielded a mortality at 750 µg/mL [1] of 0%, a mortality at 500 µg/mL [2] of 0% and a mortality at 300 µg/mL [3] of 0%. It also gave a mortality at 150 µg/mL [4] of 0%, a mortality at 50 µg/mL [5] of 0% and an EC50 [6] of 750 µg/mL (≈ 4140 µM). The Activity [7] was “inactive”, the EC50 (Meloidogyne hapla [8]) was 584 µg/mL (≈ 3220 µM) and the EC50 (Meloidogyne hapla [9]) was 245 µg/mL (≈ 1350 µM).

In the case of `COc1cccc(CN=C=S)c1` [3-METHOXYBENXYL ISOTHIOCYANATE], the EC50 (Verticillium dahliae [10]) is reported as 100 µg/mL (≈ 558 µM), the EC50 [11] is reported as 50 µg/mL (≈ 279 µM) and the mortality at 200 µg/mL (Verticillium dahliae [12]) is reported as 69%. It also gave a mortality at 100 µg/mL (Verticillium dahliae [13]) of 50%, a mortality at 80 µg/mL (Verticillium dahliae [14]) of 7% and a mortality at 50 µg/mL (Verticillium dahliae [15]) of 19%. It also gave a mortality at 30 µg/mL (Verticillium dahliae [16]) of 0%, a mortality at 20 µg/mL (Verticillium dahliae [17]) of 0% and a mortality at 10 µg/mL (Verticillium dahliae [18]) of 0%. The mortality at 5 µg/mL (Verticillium dahliae [19]) was 0%, the mortality at 1 µg/mL (Verticillium dahliae [20]) was 0% and the mortality at 200 µg/mL [21] was 88%. For the same compound, the mortality at 150 µg/mL [4] was 88%, the mortality at 100 µg/mL [22] was 63% and the mortality at 75 µg/mL [23] was 56%. The mortality at 50 µg/mL [5] was 54%, the mortality at 25 µg/mL [24] was 0% and the EC50 (Meloidogyne hapla [8]) was 3 µg/mL (≈ 16.7 µM). The EC50 (Meloidogyne hapla [9]) was 2 µg/mL (≈ 11.2 µM).
